Series [1] has as its target T1, Chymotrypsinogen A (Bos taurus, UniProt P00766). Description: In vitro inhibition of bovine alpha chymotrypsin. The gist of the method: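 Bovine pancreatic α-chymotrypsin (type I-S, 47 ng/mL) with N-succinyl-Ala-Ala-Pro-Phe-pNA (1.5 mM) in 50 mM HEPES pH 7.4 containing 0.1 mM NaCl, across a range of inhibitor concentrations. Incubated 120 min at 37 °C, then A405 read. IC50 taken from dose-inhibition curves, in triplicate. Chymostatin served as control.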

The target in series [2] is T1, Chymotrypsinogen A. Description: Compound was evaluated for inactivation of bovine alpha-Chymotrypsin Kinetic constant(Ki).
For series [3], the target named is Chymotrypsin-like elastase family member 1 (Sus scrofa, UniProt P00772). Description: Compound was tested by chromogenic assay for the inhibition of serine proteases like Porcine Elastase. Summed up: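 Purified porcine pancreatic elastase (type III) with chromogenic substrate N-succinyl-Ala-Ala-Ala-pNA in 50 mM HEPES, pH 7.4, with NaCl. Enzyme and substrate were mixed with a range of inhibitor concentrations and held at 37 °C for 120 min. Activity was read as absorbance at 405 nm. IC50 was taken from dose-inhibition curves, with elastatinal as the reference inhibitor.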
Chymotrypsin-like elastase family member 1, sequence (P00772 whole entry): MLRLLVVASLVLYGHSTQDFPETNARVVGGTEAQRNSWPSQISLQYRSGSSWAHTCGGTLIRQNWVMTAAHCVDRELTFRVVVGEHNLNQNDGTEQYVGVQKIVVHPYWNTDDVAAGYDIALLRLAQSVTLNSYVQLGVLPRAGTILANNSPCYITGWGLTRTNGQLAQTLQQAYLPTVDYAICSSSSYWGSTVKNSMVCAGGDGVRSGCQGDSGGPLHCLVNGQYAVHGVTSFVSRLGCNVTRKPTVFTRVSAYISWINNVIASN

The target in another series is T2, Serine protease 1 (Bos taurus, UniProt P00760).
T2 sequence (P00760 whole entry): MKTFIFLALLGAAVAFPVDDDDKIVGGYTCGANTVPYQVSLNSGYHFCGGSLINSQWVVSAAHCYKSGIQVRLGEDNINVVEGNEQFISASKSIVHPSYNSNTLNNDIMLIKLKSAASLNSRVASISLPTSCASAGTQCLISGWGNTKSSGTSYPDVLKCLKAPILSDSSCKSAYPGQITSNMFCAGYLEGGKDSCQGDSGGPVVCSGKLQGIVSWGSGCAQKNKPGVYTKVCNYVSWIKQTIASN
Kind of series: Compound was tested by chromogenic assay for the inhibition of serine proteases like Bovine trypsin. The gist of the method: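 Trypsin (1 U/mL; named porcine pancreatic in the methods, bovine in the table footnote) with Bz-L-Arg-pNA (1 mM) in 50 mM HEPES pH 7.4 containing 0.1 mM NaCl, with varied inhibitor concentrations. Incubated 120 min at 37 °C, then A405 read. IC50 from dose-inhibition curves, with leupeptin as control.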

A further series relates to chymotrypsin. Kind of series: Percentage of intact compound after chymotrypsin cleavage at 37 degree C for 120 min. Type of series: ADME. The following applies: read-out: Stability. Summed up: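 Inhibitor (5 mM stock, diluted 1:100 by volume) incubated with bovine α-chymotrypsin (625 ng/mL solution) for 120 min at 37 °C. Intact compound and cleaved free acid quantified by reverse-phase HPLC (50–75% acetonitrile in 0.1% TFA over 25 min). Result given as percent intact compound relative to the initial amount.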

In another series the target is T3, Chymase (Homo sapiens, UniProt P23946).
T3 sequence (P23946 whole entry): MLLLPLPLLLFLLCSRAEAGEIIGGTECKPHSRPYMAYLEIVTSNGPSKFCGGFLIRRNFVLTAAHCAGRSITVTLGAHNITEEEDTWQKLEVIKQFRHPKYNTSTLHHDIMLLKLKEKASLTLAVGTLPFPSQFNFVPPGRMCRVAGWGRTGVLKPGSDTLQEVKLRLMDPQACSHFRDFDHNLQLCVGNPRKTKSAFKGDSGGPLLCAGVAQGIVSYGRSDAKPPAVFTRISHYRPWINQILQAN
Kind of series: Compound was tested by chromogenic assay for the inhibition of human Serine protease chymase.

Another series addresses T4, Cathepsin G (Homo sapiens, UniProt P08311).
T4 sequence (P08311 whole entry): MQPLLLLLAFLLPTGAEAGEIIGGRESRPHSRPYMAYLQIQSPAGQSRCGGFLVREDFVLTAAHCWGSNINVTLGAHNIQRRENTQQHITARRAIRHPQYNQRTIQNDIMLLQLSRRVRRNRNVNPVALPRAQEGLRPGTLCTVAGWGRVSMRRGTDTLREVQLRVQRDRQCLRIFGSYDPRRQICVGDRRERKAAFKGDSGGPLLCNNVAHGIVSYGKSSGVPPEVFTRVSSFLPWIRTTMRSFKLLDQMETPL
Kind of series: Compound was tested by chromogenic assay for the inhibition of serine proteases like Human cathepsin G.

The text below walks through data of ChEMBL document CHEMBL1132421, “N-[2,2-dimethyl-3-(N-(4-cyanobenzoyl)amino)nonanoyl]-L-phenylalanine ethyl ester as a stable ester-type inhibitor of chymotrypsin-like serine proteases: structural requirements for potent inhibition of alpha-chymotrypsin” (J Med Chem, 1999).

The term IC50 denotes the concentration that gives 50% inhibition. A low value points to greater potency in that assay. For `CCCCCCC(NC(=O)c1ccc(C#N)cc1)C(C)(C)C(=O)N[C@@H](Cc1ccccc1)C(=O)OC(C)(C)C` (stereo not given in full), at Chymotrypsinogen A [1], inhibition was half-maximal at 73 µM (IC50).

`CCCCCCC(NC(=O)c1ccc(C#N)cc1)C(C)(C)C(=O)N[C@@H](Cc1ccccc1)C(=O)OCC` (stereo in doubt; 3): the Ki at Chymotrypsinogen A [2] was 0.0045 µM. The IC50 in series [3] is 0.007 µM; on Chymotrypsinogen A [1], 0.0026 µM; against Serine protease 1, 0.54 µM.

As to `CCCCCCCCCCC(NC(=O)c1ccc(C#N)cc1)C(C)(C)C(=O)N[C@@H](Cc1ccccc1)C(=O)OCC` (stereo not given in full), the remaining at 2 h in the series on chymotrypsin was found to be 16%.

Turning to `CCCCCCC(NC(=O)c1ccc(C#N)cc1)C(C)(C)C(=O)N[C@@H](Cc1ccccc1)C(=O)OCC` (stereo in doubt; 3-F), the half-inhibitory concentration (IC50) in series [3] stood at 0.0086 µM; at Chymotrypsinogen A [1], 0.0016 µM.

With `CCCCCCC(NC(=O)c1ccc(C#N)cc1)C(C)(C)C(=O)N[C@@H](Cc1ccccc1)C(=O)OC(C)C` (stereo not given in full), the remaining at 2 h in the series with chymotrypsin worked out at 98%. At Chymotrypsinogen A [2], this compound showed a Ki of 0.07 µM. Also, the IC50 in series [3] worked out at 0.2 µM; at Chymase it was 0.15 µM; against Chymotrypsinogen A [1], 0.086 µM; at Serine protease 1 it was 6.7 µM.

As for `CCOC(=O)[C@H](Cc1ccccc1)NC(=O)C(C)(C)C(CCc1ccccc1)NC(=O)c1ccc(C#N)cc1` (stereo not given in full), half-maximal inhibition against Chymotrypsinogen A [1] (IC50) was put at 0.25 µM.

Turning to `CCCCCC(NC(=O)c1ccc(C#N)cc1)C(C)(C)C(=O)N[C@@H](Cc1ccccc1)C(=O)OCC` (stereo not given in full), in the series with chymotrypsin, the remaining at 2 h was 3%.

Turning to `CCCCCCCCC(NC(=O)c1ccc(C#N)cc1)C(C)(C)C(=O)N[C@@H](Cc1ccccc1)C(=O)OCC` (stereo not given in full), the remaining at 2 h in the series with chymotrypsin is 61%. Moreover, the IC50 against Cathepsin G came to 6.6 µM; in series [3] it was 2.7 µM; against Chymotrypsinogen A [1] it was 8.6 µM.

Turning to `CCCCCCC(NC(=O)OC(C)(C)C)C(C)(C)C(=O)N[C@@H](Cc1ccccc1)C(=O)OCC` (stereo not given in full), the IC50 is 1 µM at Chymotrypsinogen A [1] and 6.3 µM at Serine protease 1.

As for `CCCCCCC(NC(=O)c1ccc(C#N)cc1)C(C)(C)C(=O)N[C@@H](Cc1ccccc1)C(=O)OCC` (stereo in doubt; 3-R), the IC50 in series [3] amounted to 0.014 µM; against Chymotrypsinogen A [1], 0.0051 µM.

For `CCCCCCC(NC(=O)c1ccc(C#N)cc1F)C(C)(C)C(=O)N[C@@H](Cc1ccccc1)C(=O)OCC` (stereo not given in full), the remaining at 2 h in the series on chymotrypsin turned out to be 6%.

At Chymotrypsinogen A [1], `CCCCCCC(NC(=O)c1ccco1)C(C)(C)C(=O)N[C@@H](Cc1ccccc1)C(=O)OCC` (stereo not given in full) registered an IC50 of 12 µM.

Take `CCOC(=O)[C@H](Cc1ccccc1)NC(=O)C(C)(C)C(NC(=O)c1ccc(C#N)cc1)C(C)C` (stereo not given in full): the remaining at 2 h in the series with chymotrypsin was 90%. In addition, the IC50 amounted to 2.2 µM on Chymotrypsinogen A [1] and 60 µM at Serine protease 1.

As to `CC(C)(C(=O)OC(=O)C(C)(C)C(CCc1ccccc1)NC(=O)c1ccc(C#N)cc1)C(CCc1ccccc1)NC(=O)c1ccc(C#N)cc1` (stereo not given), the IC50 at Chymotrypsinogen A [1] was determined as 0.0021 µM; at Serine protease 1 it was 0.3 µM.

At Chymotrypsinogen A [1], `CCCCCCC(NC(=O)c1ccc(C#N)cc1)C(C)(C)C(=O)N[C@@H](Cc1ccccc1)C(=O)OCc1ccccc1` (stereo not given in full) displayed an IC50 of 230 µM.

Regarding `CCCCCCCCCCCCC(NC(=O)c1ccc(C#N)cc1)C(C)(C)C(=O)N[C@@H](Cc1ccccc1)C(=O)OCC` (stereo not given in full), the IC50 at Chymotrypsinogen A [1] is 4.2 µM; against Serine protease 1, 220 µM.

Consider `CCCCCCC(NC(=O)c1ccccc1)C(C)(C)C(=O)N[C@@H](Cc1ccccc1)C(=O)OCC` (stereo not given in full), for which the remaining at 2 h with chymotrypsin is under 1%. For the same compound, the IC50 on Chymotrypsinogen A [1] was 17 µM; on Serine protease 1, 560 µM.

Take `CCOC(=O)[C@H](Cc1ccccc1)NC(=O)C(C)(C)C(CC)NC(=O)c1ccc(C#N)cc1` (stereo not given in full): in the series on chymotrypsin, the remaining at 2 h was determined as 91%. This compound returned an IC50 at Chymotrypsinogen A [1] of 3.4 µM.

Regarding `CCCCC(NC(=O)c1ccc(C#N)cc1)C(C)(C)C(=O)N[C@@H](Cc1ccccc1)C(=O)OCC` (stereo not given in full), the IC50 was determined as 710 µM in series [3], 510 µM at Chymase and 27 µM on Chymotrypsinogen A [1].

With `CCOC(=O)[C@H](Cc1ccccc1)NC(=O)C(C)(C)C(CC(C)C)NC(=O)c1ccc(C#N)cc1` (stereo not given in full), the remaining at 2 h in the series on chymotrypsin amounted to 41%.

Take `CCCCCCC(NC(=O)c1ccc(C#N)cc1)C(C)(C)C(=O)N[C@@H](Cc1ccccc1)C(=O)OCCC` (stereo not given in full): in the series with chymotrypsin, the remaining at 2 h turned out to be 97%. The Ki on Chymotrypsinogen A [2] was found to be 0.34 µM. Also, the IC50 amounted to 0.27 µM in series [3], 0.23 µM at Chymotrypsinogen A [1] and 17 µM on Serine protease 1.

On to `CCCCCCCC(NC(=O)c1ccc(C#N)cc1)C(C)(C)C(=O)N[C@@H](Cc1ccccc1)C(=O)OCC` (stereo not given in full), for which the remaining at 2 h in the series with chymotrypsin was under 1%.

As for `CCCC(NC(=O)c1ccc(C#N)cc1)C(C)(C)C(=O)N[C@@H](Cc1ccccc1)C(=O)OCC` (stereo not given in full), the remaining at 2 h in the series on chymotrypsin was 11%.

`CCCCCCC(NC(=O)c1ccc(C#N)cc1)C(C)(C)C(=O)N[C@@H](Cc1ccccc1)C(=O)OC` (stereo not given in full): in the series with chymotrypsin, the remaining at 2 h came to 98%. The Ki at Chymotrypsinogen A [2] was 12 µM. Also, the IC50 is 1.5 µM on Cathepsin G, 4.2 µM in series [3] and 1.1 µM at Chymotrypsinogen A [1].
